Experiment [1] concerns the target GABA-A receptor; anion channel (Bos taurus) (UniProt P10063+P08220+P20237+P08219+P10064+P22300). The experiment in a line: Inhibition of [3H]- flumazenil binding to benzodiazepine receptor in bovine brain membranes at a dose of 10 uM. Format: cell membranes. The gist of the method:
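Bovine brain membranes were freeze-thawed, washed by suspension and centrifugation in 50 mM tris-citrate pH 7.4, then used for competition binding against [3H]flumazenil. Specific binding inhibition was first measured at a fixed 10 µM. […] Protein was measured by the Lowry method.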

The target of experiment [2] is GABA-A receptor; anion channel. The experiment in a line: Inhibition of [3H]- flumazenil binding to benzodiazepine receptor in bovine brain membranes. Type of experiment: cell membranes. Summed up:
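Bovine brain membranes were freeze-thawed, washed by suspension and centrifugation in 50 mM tris-citrate pH 7.4, then used for competition binding against [3H]flumazenil. Specific binding inhibition was first measured at a fixed 10 µM. Protein was measured by the Lowry method.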

The target of experiment [3] is GABA-A receptor; alpha-1/beta-2/gamma-2 (Rattus norvegicus, UniProt P18508+P62813+P63138). The experiment can be described thus: Inhibition of [3H]flumazenil binding to rat alpha-1-beta-2-gamma-2 GABA-A receptor subunits expressed in HEK293 cells. Type of experiment: cell-based. The gist of the method: (§1)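 Membranes came from HEK293 clonal lines expressing rat GABAA subtypes, grown in MEM/EBSS with 10% FCS, 2 mM glutamine and penicillin/streptomycin at 37 °C in 5% CO2. Membranes were homogenized and centrifuged (48 000 × g, 30 min, 4 °C) in 10 mM K-phosphate pH 7.4 and resuspended with 100 mM KCl. […] Nonspecific binding was defined with 10^-5 M diazepam. Results are the mean of three determinations.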

Experiment [4] addresses GABA A receptor alpha-3/beta-2/gamma-2 (Rattus norvegicus, UniProt P18508+P20236+P63138). The experiment in a line: Inhibition of [3H]flumazenil binding to rat alpha-3-beta-2-gamma-2 GABA-A receptor subunits expressed in HEK293 cells. Format: cell-based. The gist of the method: as §1
The nature of experiment [5]: Ratio of Ki with out GABA and with GABA.
The target in experiment [6] is GABA A receptor alpha-5/beta-3/gamma-2 (Rattus norvegicus, UniProt P18508+P19969+P63079). The experiment can be described thus: Inhibition of [3H]flumazenil binding to rat alpha-5-beta-3-gamma-2 GABA-A receptor subunits expressed in HEK293 cells. Type of experiment: cell-based. Summed up:
as §1

Here are results for 56 compounds from ChEMBL document CHEMBL1134525, “Novel N-(arylalkyl)indol-3-ylglyoxylylamides targeted as ligands of the benzodiazepine receptor: synthesis, biological evaluation, and molecular modeling analysis of the structure-activity relationships” (J Med Chem, 2001).

“And” between values parts separate entries of the source, which are not always exact repeats. Identical values can stand only once. Some results are limits rather than exact numbers.

Sequence of GABA-A receptor; alpha-1/beta-2/gamma-2 (P18508 whole entry): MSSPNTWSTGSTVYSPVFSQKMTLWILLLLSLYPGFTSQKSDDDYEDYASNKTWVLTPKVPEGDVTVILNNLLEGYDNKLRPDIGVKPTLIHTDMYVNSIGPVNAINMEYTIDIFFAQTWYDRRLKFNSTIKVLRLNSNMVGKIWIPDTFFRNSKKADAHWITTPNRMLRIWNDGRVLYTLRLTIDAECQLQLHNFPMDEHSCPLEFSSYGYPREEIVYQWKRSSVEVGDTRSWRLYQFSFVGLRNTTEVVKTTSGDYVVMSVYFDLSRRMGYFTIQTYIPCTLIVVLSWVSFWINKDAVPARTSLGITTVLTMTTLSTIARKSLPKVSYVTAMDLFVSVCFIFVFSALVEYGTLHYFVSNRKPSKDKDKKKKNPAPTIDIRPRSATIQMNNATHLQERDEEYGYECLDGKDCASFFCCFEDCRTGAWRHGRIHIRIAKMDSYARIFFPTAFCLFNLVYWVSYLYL
Sequence of GABA-A receptor; alpha-1/beta-2/gamma-2 (P62813 whole entry): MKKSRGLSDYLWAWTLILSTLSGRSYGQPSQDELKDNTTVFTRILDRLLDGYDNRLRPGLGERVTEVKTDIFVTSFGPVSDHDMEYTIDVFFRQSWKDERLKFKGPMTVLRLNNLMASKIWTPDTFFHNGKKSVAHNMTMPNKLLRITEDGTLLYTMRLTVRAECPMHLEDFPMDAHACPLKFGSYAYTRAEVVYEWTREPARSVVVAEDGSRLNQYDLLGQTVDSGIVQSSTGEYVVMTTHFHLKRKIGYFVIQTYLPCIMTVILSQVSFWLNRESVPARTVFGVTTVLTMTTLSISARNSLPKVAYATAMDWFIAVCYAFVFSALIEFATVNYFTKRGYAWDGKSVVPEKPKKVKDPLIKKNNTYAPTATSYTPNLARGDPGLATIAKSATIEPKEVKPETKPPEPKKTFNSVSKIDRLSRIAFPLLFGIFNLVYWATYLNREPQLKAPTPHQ
Sequence of GABA-A receptor; alpha-1/beta-2/gamma-2 (P63138 whole entry): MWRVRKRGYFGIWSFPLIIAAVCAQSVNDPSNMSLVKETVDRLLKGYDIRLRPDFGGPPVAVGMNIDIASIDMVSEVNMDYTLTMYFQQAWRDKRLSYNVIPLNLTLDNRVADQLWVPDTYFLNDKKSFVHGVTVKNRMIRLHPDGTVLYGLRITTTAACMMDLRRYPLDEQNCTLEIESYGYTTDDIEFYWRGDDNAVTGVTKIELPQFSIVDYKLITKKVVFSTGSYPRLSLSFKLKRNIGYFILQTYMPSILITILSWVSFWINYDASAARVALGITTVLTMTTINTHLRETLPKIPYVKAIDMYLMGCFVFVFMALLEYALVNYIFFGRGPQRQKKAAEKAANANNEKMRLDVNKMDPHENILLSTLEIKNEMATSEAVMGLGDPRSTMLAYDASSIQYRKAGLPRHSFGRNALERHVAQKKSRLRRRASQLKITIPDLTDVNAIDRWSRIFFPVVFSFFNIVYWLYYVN
Sequence of GABA A receptor alpha-5/beta-3/gamma-2 (P18508 whole entry): as the sequence (P18508 whole entry) above
Sequence of GABA A receptor alpha-5/beta-3/gamma-2 (P19969 whole entry): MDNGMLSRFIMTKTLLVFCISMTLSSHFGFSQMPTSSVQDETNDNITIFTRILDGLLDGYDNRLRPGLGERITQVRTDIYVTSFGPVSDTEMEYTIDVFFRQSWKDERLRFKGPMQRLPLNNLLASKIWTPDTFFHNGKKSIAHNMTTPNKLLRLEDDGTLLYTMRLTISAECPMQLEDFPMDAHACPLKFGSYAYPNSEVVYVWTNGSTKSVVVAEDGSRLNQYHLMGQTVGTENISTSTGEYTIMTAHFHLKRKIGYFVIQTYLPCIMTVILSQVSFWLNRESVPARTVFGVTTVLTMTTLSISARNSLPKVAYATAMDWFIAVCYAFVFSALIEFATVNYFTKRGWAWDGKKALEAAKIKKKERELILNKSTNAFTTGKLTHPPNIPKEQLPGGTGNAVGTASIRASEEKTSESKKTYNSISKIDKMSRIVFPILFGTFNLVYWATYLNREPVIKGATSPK
Sequence of GABA A receptor alpha-5/beta-3/gamma-2 (P63079 whole entry): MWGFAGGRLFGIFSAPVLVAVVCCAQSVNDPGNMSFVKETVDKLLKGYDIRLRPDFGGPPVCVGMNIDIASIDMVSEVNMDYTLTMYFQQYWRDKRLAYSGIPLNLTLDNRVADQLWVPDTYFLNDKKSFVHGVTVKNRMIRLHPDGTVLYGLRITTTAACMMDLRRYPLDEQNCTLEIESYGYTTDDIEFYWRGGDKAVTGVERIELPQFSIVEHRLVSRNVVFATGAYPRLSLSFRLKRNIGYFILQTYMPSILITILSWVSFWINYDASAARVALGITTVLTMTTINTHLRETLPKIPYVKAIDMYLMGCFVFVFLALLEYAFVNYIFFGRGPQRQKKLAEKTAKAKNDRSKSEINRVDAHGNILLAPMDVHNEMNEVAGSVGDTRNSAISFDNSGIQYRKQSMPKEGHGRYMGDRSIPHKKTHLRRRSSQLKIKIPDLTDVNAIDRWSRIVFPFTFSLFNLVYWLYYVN
Sequence of GABA A receptor alpha-3/beta-2/gamma-2 (P18508 whole entry): as the sequence (P18508 whole entry) above
Sequence of GABA A receptor alpha-3/beta-2/gamma-2 (P20236 whole entry): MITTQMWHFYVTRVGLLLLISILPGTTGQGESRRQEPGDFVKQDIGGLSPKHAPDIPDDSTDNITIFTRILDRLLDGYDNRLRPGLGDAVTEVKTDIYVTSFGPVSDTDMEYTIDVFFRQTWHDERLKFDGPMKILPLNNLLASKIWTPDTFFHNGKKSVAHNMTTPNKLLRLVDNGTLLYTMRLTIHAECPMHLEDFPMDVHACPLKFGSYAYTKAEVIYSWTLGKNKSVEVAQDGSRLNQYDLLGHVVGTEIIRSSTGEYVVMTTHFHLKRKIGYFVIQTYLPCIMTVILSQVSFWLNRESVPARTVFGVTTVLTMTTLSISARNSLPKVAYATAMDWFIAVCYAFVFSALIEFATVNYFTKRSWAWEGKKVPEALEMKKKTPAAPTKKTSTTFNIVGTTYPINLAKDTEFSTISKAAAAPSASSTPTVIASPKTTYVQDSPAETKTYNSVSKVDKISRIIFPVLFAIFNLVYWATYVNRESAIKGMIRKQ
Sequence of GABA A receptor alpha-3/beta-2/gamma-2 (P63138 whole entry): as the sequence (P63138 whole entry) above

Usually inhibition stands for the percentage by which the read-out fell short of the control. A higher inhibition goes with a response far below the control. `CCOC(=O)C(NC(=O)C(=O)c1c[nH]c2ccccc12)c1ccccc1` (racemic): the inhibition in experiment [1] is less than 80%.

With `C[C@@H](NC(=O)C(=O)c1c[nH]c2ccc(Cl)cc12)c1ccccc1`, in experiment [1], the inhibition was less than 80%.

The term Ki denotes the equilibrium dissociation constant of an inhibitor or competing ligand from its target. Read a low Ki as higher affinity. As to `COc1ccc(CNC(=O)C(=O)c2c[nH]c3ccc(OC)cc23)cc1`, in experiment [2], the affinity corresponds to a Ki of 494 nM.

The compound `O=C(NC(CO)c1ccccc1)C(=O)c1c[nH]c2ccccc12` (racemic) gave an inhibition in experiment [1] of less than 80%.

In the case of `O=C(N[C@H]1CCc2ccccc21)C(=O)c1c[nH]c2ccc([N+](=O)[O-])cc12`, the inhibition in experiment [1] is less than 80%.

As to `O=C(N[C@H]1CCc2ccccc21)C(=O)c1c[nH]c2ccc(Cl)cc12`, in experiment [1], the inhibition is less than 80%.

`C[C@@H](NC(=O)C(=O)c1c[nH]c2ccccc12)c1ccc([N+](=O)[O-])cc1` registered an inhibition in experiment [1] of less than 80%.

Take `COc1ccc(C(C)NC(=O)C(=O)c2c[nH]c3ccccc23)cc1OC` (racemic): in experiment [2], the affinity corresponds to a Ki of 850 nM.

As to `C[C@H](NC(=O)C(=O)c1c[nH]c2ccc(Cl)cc12)c1ccc([N+](=O)[O-])cc1`, the inhibition in experiment [1] was less than 80%.

In experiment [1], `O=C(NCc1ccc(Cl)cc1)C(=O)c1c[nH]c2ccc([N+](=O)[O-])cc12` registered an inhibition of less than 80%.

For the compound `COc1ccc(NNC(=O)C(=O)c2c[nH]c3ccc(Cl)cc23)cc1`, the inhibition in experiment [1] is less than 80%.

In turn, `COc1ccc(C(C)NC(=O)C(=O)c2c[nH]c3ccc(Cl)cc23)cc1OC` (racemic) came in with a Ki in experiment [2] of 153 nM.

Take `N#CC(NC(=O)C(=O)c1c[nH]c2ccccc12)c1ccccc1` (racemic): the inhibition in experiment [1] was less than 80%.

For the compound `O=C(NCc1ccc([N+](=O)[O-])cc1)C(=O)c1c[nH]c2ccc([N+](=O)[O-])cc12`, in experiment [2], the Ki is 620 nM.

`C[C@H](NC(=O)C(=O)c1c[nH]c2ccccc12)c1ccccc1` yielded an inhibition in experiment [1] of less than 80%.

Turning to `N#CC(NC(=O)C(=O)c1c[nH]c2ccc([N+](=O)[O-])cc12)c1ccccc1` (racemic), the Ki in experiment [2] was 241 nM.

Regarding `COc1ccc(C(C)NC(=O)C(=O)c2c[nH]c3ccc([N+](=O)[O-])cc23)cc1` (racemic), the Ki in experiment [2] was determined as 113 nM.

The compound `C[C@@H](NC(=O)C(=O)c1c[nH]c2ccc([N+](=O)[O-])cc12)c1ccc([N+](=O)[O-])cc1` showed a Ki in experiment [2] of 78 nM.

Consider `C[C@H](NC(=O)C(=O)c1c[nH]c2ccc([N+](=O)[O-])cc12)c1ccccc1`, for which, in experiment [1], the inhibition was less than 80%.

For the compound `C[C@H](NC(=O)C(=O)c1c[nH]c2ccc(Cl)cc12)c1ccccc1`, the Ki in experiment [2] was determined as 100 nM.

In turn, `COc1ccc2[nH]cc(C(=O)C(=O)NCc3ccc(Cl)cc3)c2c1` gave an inhibition in experiment [1] of less than 80%.

`O=C(NNc1ccc([N+](=O)[O-])cc1)C(=O)c1c[nH]c2ccc([N+](=O)[O-])cc12`: the inhibition in experiment [1] is less than 80%.

Regarding `C[C@H](NC(=O)C(=O)c1c[nH]c2ccc([N+](=O)[O-])cc12)c1ccc([N+](=O)[O-])cc1`, in experiment [1], the inhibition is less than 80%.

`Cc1ccc([C@@H](C)NC(=O)C(=O)c2c[nH]c3ccc(Cl)cc23)cc1` displayed a Ki in experiment [2] of 105 nM.

As to `Cc1ccc([C@H](C)NC(=O)C(=O)c2c[nH]c3ccc(Cl)cc23)cc1`, the inhibition in experiment [1] was less than 80%.

In the case of `O=C(NNc1ccc([N+](=O)[O-])cc1)C(=O)c1c[nH]c2ccccc12`, the Ki amounted to 25 nM in experiment [3], 40 nM in experiment [4] and 43 nM in experiment [6]. Besides, the Ratio in experiment [5] is 0.96 and 0.98 and 0.8.

`O=C(C(=O)N1Cc2ccccc2C1)c1c[nH]c2ccc(Cl)cc12`: the inhibition in experiment [1] was less than 80%.

As for `O=C(NNc1ccc([N+](=O)[O-])cc1)C(=O)c1c[nH]c2ccc(Cl)cc12`, in experiment [1], the inhibition was less than 80%.

`COc1ccc(C(C)NC(=O)C(=O)c2c[nH]c3ccc(Cl)cc23)cc1` (racemic) registered a Ki in experiment [2] of 103 nM.

Take `C[C@H](NC(=O)C(=O)c1c[nH]c2ccccc12)c1ccc([N+](=O)[O-])cc1`: the inhibition in experiment [1] is less than 80%.

`COc1ccc(NNC(=O)C(=O)c2c[nH]c3ccc(OC)cc23)cc1` had an inhibition in experiment [1] of less than 80%.

`O=C(NC(CO)c1ccccc1)C(=O)c1c[nH]c2ccc([N+](=O)[O-])cc12` (racemic): the inhibition in experiment [1] was less than 80%.

In experiment [1], `Cc1ccc([C@H](C)NC(=O)C(=O)c2c[nH]c3ccc([N+](=O)[O-])cc23)cc1` came in with an inhibition of less than 80%.

Compound `CCOC(=O)CNC(=O)C(=O)c1c[nH]c2ccc([N+](=O)[O-])cc12` registered a Ki in experiment [2] of 2700 nM.

As to `O=C(N[C@H]1CCc2ccccc21)C(=O)c1c[nH]c2ccccc12`, the inhibition in experiment [1] was less than 80%.

In experiment [1], `COc1ccc2[nH]cc(C(=O)C(=O)NNc3ccc([N+](=O)[O-])cc3)c2c1` came in with an inhibition of less than 80%.

Regarding `C[C@@H](NC(=O)C(=O)c1c[nH]c2ccc([N+](=O)[O-])cc12)c1ccccc1`, the Ki was determined as 14 nM in experiment [3], 17 nM in experiment [2], 283 nM in experiment [4] and 239 nM in experiment [6].

`COc1ccc(C(C)NC(=O)C(=O)c2c[nH]c3ccccc23)cc1` (racemic) came in with a Ki in experiment [2] of 1170 nM. In other words, the single-digit micromolar range.

With `O=C(NC1Cc2ccccc2C1)C(=O)c1c[nH]c2ccc([N+](=O)[O-])cc12`, the inhibition in experiment [1] is less than 80%.

As to `C[C@@H](NC(=O)C(=O)c1c[nH]c2ccc(Cl)cc12)c1ccc([N+](=O)[O-])cc1`, in experiment [2], affinity was put at a Ki of 695 nM.

For the compound `O=C(NCc1ccc(Cl)cc1)C(=O)c1c[nH]c2ccc(Cl)cc12`, the inhibition in experiment [1] was less than 80%.

The compound `COc1ccc(C(C)NC(=O)C(=O)c2c[nH]c3ccc([N+](=O)[O-])cc23)cc1OC` (racemic) displayed a Ki in experiment [2] of 55 nM. This counts as double-digit nanomolar.

Compound `CCOC(=O)[C@@H](C)NC(=O)C(=O)c1c[nH]c2ccc([N+](=O)[O-])cc12` gave a Ki in experiment [2] of 45 nM.

Consider `Cc1ccc([C@H](C)NC(=O)C(=O)c2c[nH]c3ccccc23)cc1`, for which, in experiment [1], the inhibition was less than 80%.

`O=C(C(=O)N1Cc2ccccc2C1)c1c[nH]c2ccc([N+](=O)[O-])cc12`: in experiment [1], the inhibition was less than 80%.

On to `O=C(NC1Cc2ccccc2C1)C(=O)c1c[nH]c2ccc(Cl)cc12`, for which, in experiment [1], the inhibition was less than 80%.

`CCOC(=O)[C@H](C)NC(=O)C(=O)c1c[nH]c2ccc([N+](=O)[O-])cc12` displayed a Ki in experiment [2] of 1950 nM.

`O=C(NCc1ccc([N+](=O)[O-])cc1)C(=O)c1c[nH]c2ccc(Cl)cc12`: affinity in experiment [2] was put at a Ki of 1370 nM.

Compound `Cc1ccc([C@@H](C)NC(=O)C(=O)c2c[nH]c3ccc([N+](=O)[O-])cc23)cc1` showed a Ki in experiment [2] of 34 nM.

In the case of `O=C(N[C@@H]1CCc2ccccc21)C(=O)c1c[nH]c2ccc(Cl)cc12`, the Ki in experiment [2] is 80 nM.

Compound `O=C(NC1Cc2ccccc2C1)C(=O)c1c[nH]c2ccccc12` returned an inhibition in experiment [1] of less than 80%.

`CCOC(=O)C(NC(=O)C(=O)c1c[nH]c2ccc([N+](=O)[O-])cc12)c1ccccc1` (racemic) yielded an inhibition in experiment [1] of less than 80%.

`Cc1ccc([C@@H](C)NC(=O)C(=O)c2c[nH]c3ccccc23)cc1` came in with a Ki in experiment [2] of 1150 nM.

In experiment [1], `COc1ccc(NNC(=O)C(=O)c2c[nH]c3ccc([N+](=O)[O-])cc23)cc1` gave an inhibition of less than 80%.

Regarding `O=C(NCc1ccc([N+](=O)[O-])cc1)C(=O)c1c[nH]c2ccccc12`, the Ki in experiment [3] was determined as 16 nM; in experiment [2], 21 nM; in experiment [4], 1600 nM; in experiment [6] it was 58 nM. The Ratio in experiment [5] is 0.9 and 0.91 and 0.73.

Turning to `COc1ccc(CNC(=O)C(=O)c2c[nH]c3ccc([N+](=O)[O-])cc23)cc1`, the Ki in experiment [3] turned out to be 42 nM; in experiment [4] it was 137 nM; in experiment [6], 126 nM. Also, the Ratio in experiment [5] was 1.11 and 0.96 and 0.9.
